Data from article PMC4301071 (ACS Chemical Biology, 2014).
*1 amine or outer side, *2 acyl side, *3 side chain or, on linkers, in order; H or OH if unused. Where a SMILES comes first, the peptide text is derived from it. [ ]: non-standard residue; d: D form. The star is where a group is joined. X1 = CN(CCCC[C@H](N[*:1])C(=O)[*:2])CCCCN(O)C(=O)/C=C/C(=O)O; Biotin = O=C1N[C@H]2[C@H](CS[C@H]2CCCCC(=O)*)N1; Bpa = N[C@@H](Cc1ccc(C(=O)c2ccccc2)cc1)C(=O)O; PEG4 = NCCOCCOCCOCCOCCC(=O)O

Key:
[1] = target: CHD8 (Homo sapiens, UniProt Q9HCK8); assay: Affinity pulldown from HeLa nuclear lysate, spectral count of CHD8; type: binding; conditions: HeLa nuclear extract
In short: (§1)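 HeLa cells were grown in DMEM with 10% FCS and 1% penicillin/streptomycin at 37 °C, 5% CO2. Nuclei were prepared by hypotonic swelling and douncing, extracted in 0.4 M NaCl/20% glycerol buffer, and dialysed into 20 mM HEPES, 100 mM KCl, 2 mM MgCl2, pH 7.9. Streptavidin bead pulldowns used 2 mL lysate, and a no-probe control was included. Bead-bound material was washed, reduced with 4 mM DTT, alkylated with 14 mM iodoacetamide, trypsin-digested on the beads overnight at 37 °C, and run on nanoLC-LTQ/Orbitrap. Searches used human UniProt at 1% FDR, with spectral-count quantification.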

[2] = target: PHF8/KDM7A (Homo sapiens, UniProt Q9UPP1); assay: Affinity pulldown from HeLa nuclear lysate, spectral count of PHF8/KDM7A; type: binding; conditions: HeLa nuclear extract
In short: as §1

[3] = test system: HDAC1/2; assay: Affinity pulldown from HeLa nuclear lysate, spectral count of HDAC1/2; type: binding, human; conditions: HeLa nuclear extract
In short: as §1

[4] = target: T1, JHDM1A (Homo sapiens, UniProt Q9Y2K7); assay: Affinity pulldown of purified JHDM1A in the presence of HeLa histone proteins; type: binding; conditions: in the absence of UV irradiation
T1 sequence (Q9Y2K7 1-1162): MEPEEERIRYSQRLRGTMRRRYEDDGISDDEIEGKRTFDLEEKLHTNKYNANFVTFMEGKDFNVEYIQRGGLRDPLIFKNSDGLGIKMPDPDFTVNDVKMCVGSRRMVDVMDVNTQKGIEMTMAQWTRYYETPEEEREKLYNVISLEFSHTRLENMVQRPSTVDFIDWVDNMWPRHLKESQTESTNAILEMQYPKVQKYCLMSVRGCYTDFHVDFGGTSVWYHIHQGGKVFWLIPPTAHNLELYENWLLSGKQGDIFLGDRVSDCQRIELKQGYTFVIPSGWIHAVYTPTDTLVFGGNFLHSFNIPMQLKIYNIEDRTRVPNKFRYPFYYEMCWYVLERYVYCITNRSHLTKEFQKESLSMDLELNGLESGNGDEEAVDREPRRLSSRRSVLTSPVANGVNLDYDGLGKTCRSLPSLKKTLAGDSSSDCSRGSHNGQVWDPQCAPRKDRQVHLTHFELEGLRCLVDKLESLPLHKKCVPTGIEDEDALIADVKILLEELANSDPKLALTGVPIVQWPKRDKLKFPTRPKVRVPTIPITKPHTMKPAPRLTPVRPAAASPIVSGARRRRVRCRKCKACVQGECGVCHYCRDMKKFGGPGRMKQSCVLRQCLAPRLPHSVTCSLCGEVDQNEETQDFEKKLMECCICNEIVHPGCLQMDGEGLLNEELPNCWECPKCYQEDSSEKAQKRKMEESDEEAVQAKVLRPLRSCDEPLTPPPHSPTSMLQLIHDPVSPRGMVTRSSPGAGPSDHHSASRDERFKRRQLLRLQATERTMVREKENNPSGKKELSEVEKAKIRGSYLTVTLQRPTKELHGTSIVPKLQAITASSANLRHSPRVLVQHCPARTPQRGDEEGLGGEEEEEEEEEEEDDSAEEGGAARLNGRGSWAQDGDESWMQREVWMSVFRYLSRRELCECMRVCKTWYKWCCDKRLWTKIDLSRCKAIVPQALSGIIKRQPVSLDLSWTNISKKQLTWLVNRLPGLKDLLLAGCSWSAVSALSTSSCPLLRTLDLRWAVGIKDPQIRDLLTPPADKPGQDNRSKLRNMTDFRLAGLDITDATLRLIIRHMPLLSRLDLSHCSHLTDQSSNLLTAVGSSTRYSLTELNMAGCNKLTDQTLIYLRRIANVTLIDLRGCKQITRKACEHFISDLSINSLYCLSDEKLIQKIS
In short: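 Acid-extracted HeLa histones were prepared by Triton lysis, then 0.2 N HCl overnight at 4 °C, then lyophilisation. Biotinylated peptide probe (20 μM) was loaded onto streptavidin magnetic beads for 30 min at 4 °C. Recombinant JHDM1A (5 μM) and equal amounts of histones were then added in 25 mM Tris, 100 mM NaCl, 5 μM NiCl2, pH 7.5, for 4 h at 4 °C. The 350 nm, 20 min UV step was omitted. Beads were washed in HEPES/1 M NaCl/1% Triton, then water.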

[5] = target: JMJD1C/KDM3C (Homo sapiens, UniProt Q15652); assay: Affinity pulldown from HeLa nuclear lysate, spectral count of JMJD1C/KDM3C; type: binding; conditions: HeLa nuclear extract
In short: as §1

[6] = target: CHD7 (Homo sapiens, UniProt Q9P2D1); assay: Affinity pulldown from HeLa nuclear lysate, spectral count of CHD7; type: binding; conditions: HeLa nuclear extract
In short: as §1

[7] = target: T2, JMJD2A/KDM4A (Homo sapiens, UniProt O75164); assay: Affinity pulldown from HeLa nuclear lysate, spectral count of JMJD2A/KDM4A; type: binding; conditions: HeLa nuclear extract, 20 μM probe 6
T2 sequence (O75164 2-1064): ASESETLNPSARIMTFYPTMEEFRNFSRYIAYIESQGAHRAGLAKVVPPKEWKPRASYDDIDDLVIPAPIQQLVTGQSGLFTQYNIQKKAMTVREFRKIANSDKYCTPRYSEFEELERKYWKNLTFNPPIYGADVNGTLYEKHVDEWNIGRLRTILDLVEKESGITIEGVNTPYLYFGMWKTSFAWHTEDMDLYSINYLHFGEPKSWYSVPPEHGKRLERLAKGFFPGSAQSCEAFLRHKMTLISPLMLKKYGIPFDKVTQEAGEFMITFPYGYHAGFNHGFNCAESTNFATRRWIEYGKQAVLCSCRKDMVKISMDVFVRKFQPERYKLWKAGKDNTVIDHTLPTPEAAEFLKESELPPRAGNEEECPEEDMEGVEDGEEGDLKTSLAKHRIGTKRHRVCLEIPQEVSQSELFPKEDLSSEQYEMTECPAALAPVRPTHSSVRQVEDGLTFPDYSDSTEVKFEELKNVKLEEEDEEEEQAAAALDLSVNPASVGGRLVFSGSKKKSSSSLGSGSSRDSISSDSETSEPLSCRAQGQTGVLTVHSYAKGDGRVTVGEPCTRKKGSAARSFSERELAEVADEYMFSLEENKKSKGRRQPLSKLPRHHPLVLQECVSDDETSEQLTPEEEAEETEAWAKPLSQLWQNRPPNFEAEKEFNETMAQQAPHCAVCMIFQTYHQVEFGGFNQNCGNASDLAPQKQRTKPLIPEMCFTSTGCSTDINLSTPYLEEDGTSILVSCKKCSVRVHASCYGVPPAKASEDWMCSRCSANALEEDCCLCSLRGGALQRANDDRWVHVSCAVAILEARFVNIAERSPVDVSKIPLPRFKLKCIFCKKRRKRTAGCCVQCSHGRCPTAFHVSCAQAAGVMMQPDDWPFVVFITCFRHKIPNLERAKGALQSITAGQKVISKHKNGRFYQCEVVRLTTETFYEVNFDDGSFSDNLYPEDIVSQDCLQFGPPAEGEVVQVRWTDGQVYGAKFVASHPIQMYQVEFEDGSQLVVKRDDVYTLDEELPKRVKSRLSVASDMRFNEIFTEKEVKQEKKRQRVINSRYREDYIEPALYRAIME

[8] = test system: JMJD2A/KDM4A; assay: as above; type: binding, human; conditions: HeLa nuclear extract, 20 μM probe 6, recombinant KDM4A spiked in at 25 nM
[9] = target: T1, JHDM1A; assay: Fluorescence polarization; type: binding
[10] = 20 μM probe 6, recombinant KDM4A spiked in at 25 nM

Sequence of PHF8/KDM7A (Q9UPP1 whole entry): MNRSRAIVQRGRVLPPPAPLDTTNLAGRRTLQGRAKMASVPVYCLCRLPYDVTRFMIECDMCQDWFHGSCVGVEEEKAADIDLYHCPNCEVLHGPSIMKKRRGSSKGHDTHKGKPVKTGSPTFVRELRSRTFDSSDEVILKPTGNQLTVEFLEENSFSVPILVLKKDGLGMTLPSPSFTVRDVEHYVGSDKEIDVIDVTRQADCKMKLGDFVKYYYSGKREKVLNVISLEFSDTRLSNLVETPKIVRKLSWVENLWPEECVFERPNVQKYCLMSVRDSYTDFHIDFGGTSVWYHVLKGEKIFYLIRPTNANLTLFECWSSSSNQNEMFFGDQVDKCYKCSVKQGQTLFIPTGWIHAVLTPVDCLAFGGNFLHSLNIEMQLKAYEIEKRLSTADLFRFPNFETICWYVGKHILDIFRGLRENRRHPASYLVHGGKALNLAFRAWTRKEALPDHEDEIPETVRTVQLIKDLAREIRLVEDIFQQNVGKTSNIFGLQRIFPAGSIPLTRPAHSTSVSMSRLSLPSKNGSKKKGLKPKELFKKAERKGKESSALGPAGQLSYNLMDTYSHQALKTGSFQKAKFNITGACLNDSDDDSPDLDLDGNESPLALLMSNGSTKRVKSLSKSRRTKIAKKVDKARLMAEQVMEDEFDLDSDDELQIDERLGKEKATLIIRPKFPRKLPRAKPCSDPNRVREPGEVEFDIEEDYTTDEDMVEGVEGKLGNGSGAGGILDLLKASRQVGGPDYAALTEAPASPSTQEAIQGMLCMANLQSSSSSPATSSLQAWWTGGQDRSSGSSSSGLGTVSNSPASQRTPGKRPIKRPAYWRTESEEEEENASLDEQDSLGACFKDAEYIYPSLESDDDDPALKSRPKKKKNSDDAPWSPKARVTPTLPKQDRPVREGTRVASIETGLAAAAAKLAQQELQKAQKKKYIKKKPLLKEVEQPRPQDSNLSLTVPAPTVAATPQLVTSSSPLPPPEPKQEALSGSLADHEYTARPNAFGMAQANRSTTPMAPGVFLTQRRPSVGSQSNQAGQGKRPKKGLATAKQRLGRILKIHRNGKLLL
Sequence of JMJD1C/KDM3C (Q15652 whole entry): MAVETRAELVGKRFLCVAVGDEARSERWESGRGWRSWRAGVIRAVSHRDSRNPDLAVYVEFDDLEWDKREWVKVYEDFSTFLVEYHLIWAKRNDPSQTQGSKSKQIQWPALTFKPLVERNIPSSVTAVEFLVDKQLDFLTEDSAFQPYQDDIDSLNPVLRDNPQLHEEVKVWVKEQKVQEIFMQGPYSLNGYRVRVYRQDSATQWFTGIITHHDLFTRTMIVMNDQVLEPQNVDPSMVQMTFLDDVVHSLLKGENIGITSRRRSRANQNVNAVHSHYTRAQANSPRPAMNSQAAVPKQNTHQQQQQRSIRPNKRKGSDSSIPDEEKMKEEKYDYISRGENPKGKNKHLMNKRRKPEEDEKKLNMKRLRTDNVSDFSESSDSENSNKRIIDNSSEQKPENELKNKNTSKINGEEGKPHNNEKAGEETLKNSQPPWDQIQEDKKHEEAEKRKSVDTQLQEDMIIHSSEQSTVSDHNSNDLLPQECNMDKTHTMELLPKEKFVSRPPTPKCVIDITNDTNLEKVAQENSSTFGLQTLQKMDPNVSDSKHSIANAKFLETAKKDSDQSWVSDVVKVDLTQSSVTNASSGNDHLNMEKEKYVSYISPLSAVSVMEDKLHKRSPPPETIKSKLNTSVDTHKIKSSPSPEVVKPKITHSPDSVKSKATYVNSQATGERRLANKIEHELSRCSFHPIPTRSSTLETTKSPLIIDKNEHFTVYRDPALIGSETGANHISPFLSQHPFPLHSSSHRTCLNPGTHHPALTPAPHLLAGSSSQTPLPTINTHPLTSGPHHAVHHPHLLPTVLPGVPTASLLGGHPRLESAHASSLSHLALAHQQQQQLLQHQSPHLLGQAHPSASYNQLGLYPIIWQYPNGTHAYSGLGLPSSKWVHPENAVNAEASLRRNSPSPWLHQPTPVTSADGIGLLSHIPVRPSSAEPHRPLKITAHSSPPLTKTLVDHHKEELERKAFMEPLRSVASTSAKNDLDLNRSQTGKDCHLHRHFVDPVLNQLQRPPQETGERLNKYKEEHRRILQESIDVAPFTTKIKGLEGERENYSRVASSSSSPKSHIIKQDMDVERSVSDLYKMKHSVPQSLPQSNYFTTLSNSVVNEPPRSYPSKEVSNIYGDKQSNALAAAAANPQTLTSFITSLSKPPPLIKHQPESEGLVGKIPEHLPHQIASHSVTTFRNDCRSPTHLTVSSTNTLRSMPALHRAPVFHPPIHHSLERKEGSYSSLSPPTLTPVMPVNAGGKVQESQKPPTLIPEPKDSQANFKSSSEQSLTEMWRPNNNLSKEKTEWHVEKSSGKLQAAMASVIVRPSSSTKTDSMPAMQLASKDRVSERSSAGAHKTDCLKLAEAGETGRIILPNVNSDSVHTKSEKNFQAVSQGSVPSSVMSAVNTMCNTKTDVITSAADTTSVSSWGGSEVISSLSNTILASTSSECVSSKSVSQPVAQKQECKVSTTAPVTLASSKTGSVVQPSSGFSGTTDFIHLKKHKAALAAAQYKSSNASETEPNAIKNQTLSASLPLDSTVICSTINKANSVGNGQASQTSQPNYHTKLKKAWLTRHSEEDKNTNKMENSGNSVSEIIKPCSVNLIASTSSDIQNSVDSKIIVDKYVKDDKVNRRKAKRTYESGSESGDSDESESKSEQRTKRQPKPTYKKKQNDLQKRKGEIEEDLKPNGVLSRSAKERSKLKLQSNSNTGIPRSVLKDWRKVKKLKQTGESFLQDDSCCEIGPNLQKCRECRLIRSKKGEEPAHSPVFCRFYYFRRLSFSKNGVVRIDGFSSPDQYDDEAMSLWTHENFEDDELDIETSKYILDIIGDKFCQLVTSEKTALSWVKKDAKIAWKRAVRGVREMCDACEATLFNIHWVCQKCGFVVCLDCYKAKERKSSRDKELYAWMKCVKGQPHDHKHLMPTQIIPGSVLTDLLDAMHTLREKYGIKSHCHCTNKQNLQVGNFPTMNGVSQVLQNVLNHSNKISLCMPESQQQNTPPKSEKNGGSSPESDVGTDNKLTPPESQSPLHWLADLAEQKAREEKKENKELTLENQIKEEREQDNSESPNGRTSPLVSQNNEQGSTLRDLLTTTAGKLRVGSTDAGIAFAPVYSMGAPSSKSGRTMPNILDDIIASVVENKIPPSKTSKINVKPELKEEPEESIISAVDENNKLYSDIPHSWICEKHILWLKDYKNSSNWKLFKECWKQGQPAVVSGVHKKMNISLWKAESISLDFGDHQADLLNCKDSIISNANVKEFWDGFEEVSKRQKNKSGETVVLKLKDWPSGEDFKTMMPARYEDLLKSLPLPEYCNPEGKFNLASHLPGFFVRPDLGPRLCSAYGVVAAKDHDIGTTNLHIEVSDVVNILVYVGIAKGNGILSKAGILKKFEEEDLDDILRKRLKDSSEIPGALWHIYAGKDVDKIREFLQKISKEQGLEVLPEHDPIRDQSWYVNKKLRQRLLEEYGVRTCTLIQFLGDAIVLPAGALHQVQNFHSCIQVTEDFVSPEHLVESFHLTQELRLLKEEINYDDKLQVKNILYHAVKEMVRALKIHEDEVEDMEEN

- spectral count, endogenous ([1]; 20 μM probe 6): 2
- spectral count, spiked-in [1, 10]: 3
- spectral count, endogenous ([2]; 20 μM probe 6): 1
- spectral count, spiked-in [2, 10]: 1
- pulldown of JHDM1A [4]: complete absence of JHDM1A
- spectral count, endogenous ([5]; 20 μM probe 6): 6
- spectral count, spiked-in [5, 10]: 3
- spectral count, endogenous ([6]; 20 μM probe 6): 5
- spectral count, spiked-in [6, 10]: 1
- spectral count, endogenous [7]: 0
- fold increased affinity compared to nonfunctionalized native H3K36me2 histone 20mer peptide [9]: ~2 fold
SMILES: CC(C)[C@H](NC(=O)CNC(=O)CNC(=O)[C@@H](NC(=O)[C@H](Cc1ccc(C(=O)c2ccccc2)cc1)NC(=O)CCOCCOCCOCCOCCNC(=O)CCCC[C@@H]1SC[C@@H]2NC(=O)N[C@@H]21)[C@@H](C)O)C(=O)N[C@@H](CCCCN(C)CCCCN(O)C(=O)/C=C/C(=O)O)C(=O)N[C@@H](CCCCN)C(=O)N1CCC[C@H]1C(=O)N[C@@H](Cc1c[nH]cn1)C(=O)N[C@@H](CCCNC(=N)N)C(N)=O [probe 6] ({Biotin-PEG4}-[Bpa]TGGV[X1]KPHR-NH2)
- spectral count, endogenous ([3]; 20 μM probe 6): 8
- spectral count, spiked-in [3, 10]: 3
- spectral count, spiked-in [8]: 5
